{"data": "Published values pooled from the literature", "note": "Each line is one published result; the experiments were not run side by side."}
{"Compound": "O=C(NCCN1CCCC1)c1cc(-c2ccc(CN3CCOCC3)cc2)nc2ccc(F)cc12", "host": "male beagle dog", "matrix": "blood", "route": "intravenous", "dose": "1 mg/kg", "half-life [h]": 13}
{"Compound": "Oc1c(-n2ccnn2)cnn1-c1cc(N2CCOCC2)ncn1", "host": "female dog", "matrix": "plasma", "route": "intravenous", "dose": "3 mg/kg", "half-life [h]": 2.7}
{"Compound": "CC[C@@H]1CN(C(=O)NCC(F)(F)F)C[C@@H]1c1cnc2cnc3[nH]ccc3n12", "host": "beagle dog", "matrix": "plasma", "route": "oral", "dose": "1 mg/kg", "setting": "single dose", "half-life [h]": 11.6}
{"Compound": "Cc1cnc(N2CC3(CCOCC3)C2)c(C(=O)Nc2ccc(C(=O)N3CCc4cc(C(=O)Nc5c(C)cccc5F)sc4-c4ccccc43)cc2)c1", "host": "dog", "matrix": "plasma", "route": "intravenous", "dose": "0.1 mg/kg", "setting": "single dose", "half-life [h]": 2.4}
{"Compound": "C=CC(=O)Nc1cc(Nc2nccc(Nc3cc(Cl)c(F)cc3C(C)(C)O)n2)c(OC)cc1N1CC[C@@H](N(C)C)C1", "host": "beagle dog", "matrix": "plasma", "route": "intravenous", "dose": "1 mg/kg", "half-life [h]": 13.9}
{"Compound": "CCn1c(=O)c(-c2cc(NC(=O)Nc3ccccc3)c(F)cc2Br)cc2cnc(NC)cc21", "host": "beagle dog", "matrix": "plasma", "route": "oral", "dose": "5 mg/kg", "setting": "single dose", "half-life [h]": 6.96}
{"Compound": "COc1cc2c3c(n(CCCN4CCOCC4)c(=O)c2cc1OC)-c1cc2c(cc1C3=O)OCO2", "host": "female beagle dog", "matrix": "plasma", "route": "intravenous", "dose": "100 mg/m²", "setting": "infusion", "half-life [h]": 14}
{"Compound": "Cc1nnc2sc(C(=O)NCc3ccc(-c4cccnc4F)cc3)c(N)c2c1C", "host": "dog", "matrix": "plasma", "route": "intravenous", "half-life [h]": 1}
